In ChEMBL document CHEMBL1158358, “Synthesis, antimicrobial and cytotoxic activities of some 5-arylidene-4-thioxo-thiazolidine-2-ones” (Eur J Med Chem, 2009):
Values after ≈ are worked out from the molar mass of the structure shown.

How the values were obtained:
Assay type in all cases: functional
Staphylococcus aureus [1] = assay: Antimicrobial activity against Staphylococcus aureus UFPEDA 01 after 20 hrs by twofold serial dilution technique; details: UFPEDA 01, 20 h
Outline: (§1)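 Twofold serial dilution MIC in agar plates against Gram-positive strains and multidrug-resistant clinical isolates. Inoculum applied was 10⁵ CFU/plate. Plates with culture medium plus DMSO served as negative control. MIC was read after incubation at 35 °C for 20 h.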

Bacillus subtilis [2] = assay: Antimicrobial activity against Bacillus subtilis UFPEDA 16 after 20 hrs by twofold serial dilution technique; details: UFPEDA 16, 20 h
Outline: (§2)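 MIC was determined by twofold serial dilution. Bacteria were tested in plates at 10⁵ CFU/plate and read after 20 h. C. albicans was tested in tubes at 10³ CFU/tube and read after 48 h. All incubations were at 35 °C. Medium plus DMSO served as the negative control.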

Micrococcus luteus [3] = assay: Antimicrobial activity against Micrococcus luteus UFPEDA 06 after 20 hrs by twofold serial dilution technique; details: UFPEDA 06, 20 h; outline: as §2
Enterococcus faecalis [4] = assay: Antimicrobial activity against Enterococcus faecalis UFPEDA 138 after 20 hrs by twofold serial dilution technique; details: UFPEDA 138, 20 h; outline: as §2
[5] = system: Mycolicibacterium smegmatis; assay: Antimicrobial activity against Mycobacterium smegmatis UFPEDA 71 after 20 hrs by twofold serial dilution technique; details: UFPEDA 71, 20 h; outline: as §2
Candida albicans [6] = assay: Antimicrobial activity against Candida albicans UFPEDA 1007 after 48 hrs by twofold serial dilution technique; details: UFPEDA 1007, 48 h; outline: as §2
Staphylococcus aureus [7] = assay: Antimicrobial activity against multidrug-resistant Staphylococcus aureus H.C. 20981 isolate after 20 hrs by twofold serial dilution technique; details: H.C. 20981, 20 h; outline: as §1
Staphylococcus aureus [8] = assay: Antimicrobial activity against multidrug-resistant Staphylococcus aureus H.C. 21141 isolate after 20 hrs by twofold serial dilution technique; details: H.C. 21141, 20 h; outline: as §1
Staphylococcus aureus [9] = assay: Antimicrobial activity against multidrug-resistant Staphylococcus aureus H.C. 21036 isolate after 20 hrs by twofold serial dilution technique; details: H.C. 21036, 20 h; outline: as §1
Staphylococcus aureus [10] = assay: Antimicrobial activity against multidrug-resistant Staphylococcus aureus H.C. 20489 isolate after 20 hrs by twofold serial dilution technique; details: H.C. 20489, 20 h; outline: as §1
Staphylococcus aureus [11] = assay: Antimicrobial activity against multidrug-resistant Staphylococcus aureus H.C. 20794 isolate after 20 hrs by twofold serial dilution technique; details: H.C. 20794, 20 h; outline: as §1
Staphylococcus aureus [12] = assay: Antimicrobial activity against multidrug-resistant Staphylococcus aureus H.C. 20905 isolate after 20 hrs by twofold serial dilution technique; details: H.C. 20905, 20 h; outline: as §1
Enterococcus faecalis [13] = assay: Antimicrobial activity against multidrug-resistant Enterococcus faecalis H.C. 21752 isolate after 20 hrs by twofold serial dilution technique; details: H.C. 21752, 20 h; outline: as §1
Enterococcus faecalis [14] = assay: Antimicrobial activity against multidrug-resistant Enterococcus faecalis H.C. 21944 isolate after 20 hrs by twofold serial dilution technique; details: H.C. 21944, 20 h; outline: as §1
Enterococcus faecalis [15] = assay: Antimicrobial activity against multidrug-resistant Enterococcus faecalis H.C. 24708 isolate after 20 hrs by twofold serial dilution technique; details: H.C. 24708, 20 h; outline: as §1
Enterococcus faecalis [16] = assay: Antimicrobial activity against multidrug-resistant Enterococcus faecalis H.C. 24962 isolate after 20 hrs by twofold serial dilution technique; details: H.C. 24962, 20 h; outline: as §1
Staphylococcus [17] = assay: Antimicrobial activity against coagulase-negative Staphylococcus H.A.M. 278 isolate after 20 hrs by twofold serial dilution technique; details: H.A.M. 278, 20 h; outline: as §2
Staphylococcus [18] = assay: Antimicrobial activity against coagulase-negative Staphylococcus H.A.M. 338 isolate after 20 hrs by twofold serial dilution technique; details: H.A.M. 338, 20 h; outline: as §2
NCI-H292 [19] = assay: Cytotoxicity against human NCI-H292 cells at 10 ug/mL after 72 hrs by MTT assay; details: NCI-H292, 72 h, read-out: GI
Outline: (§3)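 MTT antiproliferative assay. Cells were diluted to 10⁵ cells/mL in 96-well plates and preincubated for 24 h at 37 °C in humid 5% CO₂. Compounds or vincristine (reference) were then added. Formazan was dissolved and OD read at 540 nm, compared with medium-only control cells. Run in triplicate.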

NCI-H292 [20] = assay: Cytotoxicity against human NCI-H292 cells at 5 ug/mL after 72 hrs by MTT assay; details: NCI-H292, 72 h, read-out: GI; outline: as §3
NCI-H292 [21] = assay: Cytotoxicity against human NCI-H292 cells at 2.5 ug/mL after 72 hrs by MTT assay; details: NCI-H292, 72 h, read-out: GI; outline: as §3
NCI-H292 [22] = assay: Cytotoxicity against human NCI-H292 cells at 1.25 ug/mL after 72 hrs by MTT assay; details: NCI-H292, 72 h, read-out: GI; outline: as §3
HEp-2 [23] = assay: Cytotoxicity against human Hep2 cells at 10 ug/mL after 72 hrs by MTT assay; details: HEp-2, 72 h, read-out: GI; outline: as §3
HEp-2 [24] = assay: Cytotoxicity against human Hep2 cells at 5 ug/mL after 72 hrs by MTT assay; details: HEp-2, 72 h, read-out: GI; outline: as §3
HEp-2 [25] = assay: Cytotoxicity against human Hep2 cells at 2.5 ug/mL after 72 hrs by MTT assay; details: HEp-2, 72 h, read-out: GI; outline: as §3
HEp-2 [26] = assay: Cytotoxicity against human Hep2 cells at 1.25 ug/mL after 72 hrs by MTT assay; details: HEp-2, 72 h, read-out: GI; outline: as §3
Serratia marcescens = assay: Antimicrobial activity against Serratia marcescens UFPEDA 398 at 300 ug/disk after 24 hrs by disk diffusion method; details: UFPEDA 398, 24 h, read-out: IZ
Outline: (§4)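 Preliminary screen by disk diffusion. Paper disks (6 mm) holding 300 µg of compound were placed on agar plates inoculated with a standardized microbial suspension. DMSO-only disks served as negative controls. A mean inhibition zone below 7 mm was scored as no sensitivity. Values are means, n = 3.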

Escherichia coli = assay: Antimicrobial activity against Escherichia coli UFPEDA 224 at 300 ug/disk after 24 hrs by disk diffusion method; details: UFPEDA 224, 24 h, read-out: IZ; outline: as §4
Staphylococcus aureus [27] = assay: Antimicrobial activity against Staphylococcus aureus UFPEDA 01 at 300 ug/disk after 24 hrs by disk diffusion method; details: UFPEDA 01, 24 h, read-out: IZ; outline: as §4
Bacillus subtilis [28] = assay: Antimicrobial activity against Bacillus subtilis UFPEDA 16 at 300 ug/disk after 24 hrs by disk diffusion method; details: UFPEDA 16, 24 h, read-out: IZ; outline: as §4
Micrococcus luteus [29] = assay: Antimicrobial activity against Micrococcus luteus UFPEDA 06 at 300 ug/disk after 24 hrs by disk diffusion method; details: UFPEDA 06, 24 h, read-out: IZ; outline: as §4
Enterococcus faecalis [30] = assay: Antimicrobial activity against Enterococcus faecalis UFPEDA 138 at 300 ug/disk after 24 hrs by disk diffusion method; details: UFPEDA 138, 24 h, read-out: IZ; outline: as §4
Pseudomonas aeruginosa = assay: Antimicrobial activity against Pseudomonas aeruginosa UFPEDA 39 at 300 ug/disk after 24 hrs by disk diffusion method; details: UFPEDA 39, 24 h, read-out: IZ; outline: as §4
[31] = system: Mycolicibacterium smegmatis; assay: Antimicrobial activity against Mycobacterium smegmatis UFPEDA 71 at 300 ug/disk after 24 hrs by disk diffusion method; details: UFPEDA 71, 24 h, read-out: IZ; outline: as §4
Candida albicans [32] = assay: Antimicrobial activity against Candida albicans UFPEDA 1007 at 300 ug/disk after 48 hrs by disk diffusion method; details: UFPEDA 1007, 48 h, read-out: IZ; outline: as §4

SMILES	MIC (Staphylococcus aureus [1])	MIC (Bacillus subtilis [2])	MIC (Micrococcus luteus [3])	MIC (Enterococcus faecalis [4])	MIC [5]	MIC (Candida albicans [6])	MIC (Staphylococcus aureus [7])	MIC (Staphylococcus aureus [8])	MIC (Staphylococcus aureus [9])	MIC (Staphylococcus aureus [10])	MIC (Staphylococcus aureus [11])	MIC (Staphylococcus aureus [12])	MIC (Enterococcus faecalis [13])	MIC (Enterococcus faecalis [14])	MIC (Enterococcus faecalis [15])	MIC (Enterococcus faecalis [16])	MIC (Staphylococcus [17])	MIC (Staphylococcus [18])	inhibition of growth at 10 µg/mL (NCI-H292 [19])	inhibition of growth at 5 µg/mL (NCI-H292 [20])	other results
O=C1NC(=S)/C(=C/c2ccccc2F)S1	8 µg/mL (≈ 33.4 µM)	32 µg/mL (≈ 134 µM)	32 µg/mL (≈ 134 µM)	32 µg/mL (≈ 134 µM)	32 µg/mL (≈ 134 µM)	32 µg/mL (≈ 134 µM)	4 µg/mL (≈ 16.7 µM)	8 µg/mL (≈ 33.4 µM)	2 µg/mL (≈ 8.36 µM)	4 µg/mL (≈ 16.7 µM)	8 µg/mL (≈ 33.4 µM)	8 µg/mL (≈ 33.4 µM)	32 µg/mL (≈ 134 µM)	32 µg/mL (≈ 134 µM)	32 µg/mL (≈ 134 µM)	32 µg/mL (≈ 134 µM)	32 µg/mL (≈ 134 µM)	16 µg/mL (≈ 66.9 µM)	40.4%	25.2%	inhibition of growth at 2.5 µg/mL (NCI-H292 [21]): 7.78%; inhibition of growth at 1.25 µg/mL (NCI-H292 [22]): 4.29%; inhibition of growth at 10 µg/mL (HEp-2 [23]): 11.2%; inhibition of growth at 5 µg/mL (HEp-2 [24]): 8.86%; inhibition of growth at 2.5 µg/mL (HEp-2 [25]): 1.66%; inhibition of growth at 1.25 µg/mL (HEp-2 [26]): -8.34%; zone of inhibition at 300 µg/disc (Serratia marcescens): < 7 mm; zone of inhibition at 300 µg/disc (Escherichia coli): < 7 mm; zone of inhibition at 300 µg/disc (Staphylococcus aureus [27]): 24 mm; zone of inhibition at 300 µg/disc (Bacillus subtilis [28]): 23 mm; zone of inhibition at 300 µg/disc (Micrococcus luteus [29]): 25 mm; zone of inhibition at 300 µg/disc (Enterococcus faecalis [30]): 20 mm; zone of inhibition at 300 µg/disc (Pseudomonas aeruginosa): < 7 mm; zone of inhibition at 300 µg/disc [31]: 20 mm; zone of inhibition at 300 µg/disc (Candida albicans [32]): 16 mm
O=C1NC(=S)/C(=C/c2ccc(Cl)cc2Cl)S1	2 µg/mL (≈ 6.89 µM)	2 µg/mL (≈ 6.89 µM)	8 µg/mL (≈ 27.6 µM)	16 µg/mL (≈ 55.1 µM)	4 µg/mL (≈ 13.8 µM)	32 µg/mL (≈ 110 µM)	2 µg/mL (≈ 6.89 µM)	4 µg/mL (≈ 13.8 µM)	8 µg/mL (≈ 27.6 µM)	2 µg/mL (≈ 6.89 µM)	2 µg/mL (≈ 6.89 µM)	2 µg/mL (≈ 6.89 µM)	4 µg/mL (≈ 13.8 µM)	4 µg/mL (≈ 13.8 µM)	8 µg/mL (≈ 27.6 µM)	8 µg/mL (≈ 27.6 µM)	4 µg/mL (≈ 13.8 µM)	2 µg/mL (≈ 6.89 µM)	38.4%	29.3%	inhibition of growth at 2.5 µg/mL (NCI-H292 [21]): 14.7%; inhibition of growth at 1.25 µg/mL (NCI-H292 [22]): 12.1%; inhibition of growth at 10 µg/mL (HEp-2 [23]): 24.8%; inhibition of growth at 5 µg/mL (HEp-2 [24]): 20%; inhibition of growth at 2.5 µg/mL (HEp-2 [25]): 15.3%; inhibition of growth at 1.25 µg/mL (HEp-2 [26]): 6.83%; zone of inhibition at 300 µg/disc (Serratia marcescens): < 7 mm; zone of inhibition at 300 µg/disc (Escherichia coli): < 7 mm; zone of inhibition at 300 µg/disc (Staphylococcus aureus [27]): 23 mm; zone of inhibition at 300 µg/disc (Bacillus subtilis [28]): 24 mm; zone of inhibition at 300 µg/disc (Micrococcus luteus [29]): 24 mm; zone of inhibition at 300 µg/disc (Enterococcus faecalis [30]): 18 mm; zone of inhibition at 300 µg/disc (Pseudomonas aeruginosa): < 7 mm; zone of inhibition at 300 µg/disc [31]: 19 mm; zone of inhibition at 300 µg/disc (Candida albicans [32]): 15 mm
